ChEMBL document CHEMBL4020833, “A Systematic Exploration of Macrocyclization in Apelin-13: Impact on Binding, Signaling, Stability, and Cardiovascular Effects” (J Med Chem, 2018)
pEC50, pKi: −log10 of the molar value. Activity calls are given as the source filed them. The rule behind the calls is not given here. Starred links: 1 amine or outer side, 2 acyl side, 3 side chain; linkers in the order of their positions; H or OH if unused. Positions of bridges follow the written chain, without caps; N, C: chain ends. Non-standard residues stand in square brackets, D forms with d. Residues, ends and D or L forms follow the SMILES beside them. X2 = N=C(N)NCCC[C@@H](C(=O)[*:2])N(CC=[*:3])[*:1]; AllylGly = C=CC[C@H](N)C(=O)O; pGlu = O=C1CC[C@@H](C(=O)O)N1; Nle = CCCC[C@H](N)C(=O)O

What was measured:
Apelin receptor [1] = molecular target: T1, Apelin receptor (Homo sapiens, UniProt P35414); assay: Displacement of [125I]-[Nle75, Tyr77] Pyr1-apelin-13 from YFP-tagged human APJ receptor expressed in HEK293 cell membranes after 1 hr by gamma-counting method
T1 sequence (P35414 whole entry): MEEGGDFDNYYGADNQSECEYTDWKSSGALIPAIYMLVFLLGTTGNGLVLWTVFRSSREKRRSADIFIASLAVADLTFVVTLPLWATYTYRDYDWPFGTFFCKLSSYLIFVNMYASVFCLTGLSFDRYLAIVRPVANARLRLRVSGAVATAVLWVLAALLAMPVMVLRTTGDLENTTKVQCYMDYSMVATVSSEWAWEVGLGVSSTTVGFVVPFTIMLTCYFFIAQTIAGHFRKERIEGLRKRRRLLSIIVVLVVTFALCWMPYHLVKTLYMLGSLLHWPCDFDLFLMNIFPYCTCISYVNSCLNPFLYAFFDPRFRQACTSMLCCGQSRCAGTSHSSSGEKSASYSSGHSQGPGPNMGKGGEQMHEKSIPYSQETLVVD

Apelin receptor [2] = molecular target: T1, Apelin receptor; assay: Activity at human APJ receptor expressed in HEK293 cells assessed as dissociation of Galphai1 from Gbetagamma subunit after 5 mins by BRET assay; assay type: cell-based
Apelin receptor [3] = molecular target: T1, Apelin receptor; assay: Activity at GFP10-tagged human APJ receptor expressed in HEK293 cells assessed as induction of RlucII-tagged beta-arrestin-2 recruitment after 30 mins by BRET assay; assay type: cell-based
[4] = Half life in rat plasma at 1 mM by UPLC-MS analysis; assay type: ADME, cell-free
Method in brief: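 Male rat plasma incubated with peptide at 37 °C for 2, 4, 7, 24 h (or 10, 20, 60, 120 min for short-lived peptides); quenched with acetonitrile-ethanol (1:1) plus nicotinamide internal standard, then UPLC-MS. Percent remaining fitted to exponential decay for half-life; means ± SEM of three independent experiments. 1 mM is the stock solution.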

Rattus norvegicus [5] = assay: Hypotensive activity in Sprague-Dawley rat assessed as reduction in systemic arterial blood pressure at 19.5 or 65 nmol/kg, iv administered over 10 secs; assay type: functional
Method in brief: (§1)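 Male Sprague-Dawley rats (250-350g) anesthetized with intramuscular ketamine/xylazine (87/13 mg/kg), kept on a thermostatic pad. Carotid catheter for arterial pressure; jugular bolus of saline vehicle, then 5 min later peptide (19.6 or 65 nmol/kg; 0.25 ml over 10 s), followed by a saline flush.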

Apelin receptor [6] = molecular target: T1, Apelin receptor; assay: Induction of human HA-tagged APJ receptor internalization expressed in HEK293 cells after 30 mins by ELISA; assay type: cell-based
[7] = AUC in Sprague-Dawley rat at 3 mg/kg, iv measured up to 120 mins by LC-MS/MS analysis; assay type: ADME, organism-based; parameters: dose 3 mg/kg, time < 2 hr, route intravenous; settings: in vivo
Method in brief: (§2)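 Male Sprague-Dawley rats (250-350g) under intramuscular ketamine/xylazine (87/13 mg/kg); compound in 350 µL normal saline given via jugular vein. Carotid blood drawn into EDTA tubes at 1, 5, 10, 15, 30, 60, 120 min (1, 2, 5, 10, 15 min for Pyr-apelin-13), centrifuged for plasma, acetonitrile precipitation with internal standard, LC-MS/MS (ESI+, MRM).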

[8] = Drug level in Sprague-Dawley rat plasma at 3 mg/kg, iv measured at 5 mins by LC-MS/MS; assay type: ADME, organism-based; method in brief: as §2
Heart [9] = assay: Inotropic activity in Langendorff isolated-perfused Sprague-Dawley rat heart assessed as drug level causing maximum increase in left ventricular developed pressure efficacy relative to baseline control; assay type: functional
Method in brief: (§3)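 Sprague-Dawley rat hearts isolated and perfused in Langendorff mode with increasing peptide concentrations from 0.001 to 0.3 nM. Increase in left ventricular developed pressure recorded as the inotropic read-out, expressed as % from baseline; compared with buffer by unpaired parametric t test.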

Rattus norvegicus [10] = assay: Hypotensive activity in Sprague-Dawley rat assessed as reduction in systemic arterial blood pressure at 65 nmol/kg, iv administered over 10 secs; assay type: functional, organism-based; method in brief: as §1
Heart [11] = assay: Inotropic activity in Langendorff isolated-perfused Sprague-Dawley rat heart assessed as increase in left ventricular developed pressure efficacy at 0.003 nM relative to baseline control; assay type: functional; method in brief: as §3
Heart [12] = assay: Inotropic activity in Langendorff isolated-perfused Sprague-Dawley rat heart assessed as increase in left ventricular developed pressure efficacy at 0.03 nM relative to baseline control; assay type: functional; settings: in the assay text read “0.003 nM” for “0.03 nM”; method in brief: as §3

Row | SMILES | pKi (Apelin receptor [1]) | pEC50 (Apelin receptor [2]) | pEC50 (Apelin receptor [3]) | half-life at 1000 µM [4] [h] | Activity (Heart [9]) | also measured
1 | CCCC[C@@H]1NC(=O)[C@@H]2CCCN2C(=O)[C@@H](NC(=O)[C@H](CCCCN)NC(=O)[C@H](Cc2cnc[nH]2)NC(=O)[C@H](CO)NC(=O)[C@H](CC(C)C)NC(=O)[C@H](CCCNC(=N)N)NC(=O)[C@@H]2CCCN2C(=O)[C@H](CCCNC(=N)N)NC(=O)[C@@H]2CCC(=O)N2)CCN(S(=O)(=O)c2ccccc2[N+](=O)[O-])C/C=C\C[C@@H](C(=O)O)NC(=O)[C@@H]2CCCN2C1=O | 9.82 | 8.89 | 7.24 | 6.8 | 3 pM | Activity (Rattus norvegicus [5]): <=40 mmHg; pEC50 (Apelin receptor [6]): 7.35; AUC at 2 h [7]: 2800 ng·h/mL; concentration at 5 min [8]: 2.5 µM
2 | CCCC[C@H](NC(=O)[C@@H]1CCCN1C(=O)CNC(=O)[C@@H]1C/C=C\CN(C(=O)[C@@H]2CCCN2C(=O)[C@H](CCCNC(=N)N)NC(=O)[C@@H]2CCC(=O)N2)[C@@H](CCCNC(=N)N)C(=O)N[C@@H](CC(C)C)C(=O)N[C@@H](CO)C(=O)N[C@@H](Cc2cnc[nH]2)C(=O)N1)C(=O)N1CCC[C@H]1C(=O)N[C@@H](Cc1ccccc1)C(=O)O ([pGlu]RP[X2]LSH[AllylGly]GP[Nle]PF-OH; staple (Z) 4-8) | 8.04 | 7.72 | 6.29 | 7.7 |  | 
3 | CCCC[C@@H]1NC(=O)[C@@H]2CCCN2C(=O)[C@@H](NC(=O)[C@@H](CCCCN)NC(=O)[C@H](Cc2cnc[nH]2)NC(=O)[C@H](CO)NC(=O)[C@H](CC(C)C)NC(=O)[C@H](CCCNC(=N)N)NC(=O)[C@@H]2CCCN2C(=O)[C@H](CCCNC(=N)N)NC(=O)[C@@H]2CCC(=O)N2)C/C=C\C[C@@H](C(=O)O)NC(=O)[C@@H]2CCCN2C1=O |  |  |  |  |  | Activity (Rattus norvegicus [10]): Active
4 | C=CC[C@H](NC(=O)[C@@H]1CCCN1C(=O)[C@H](CCCC)NC(=O)[C@@H]1CCCN1C(=O)[C@H](CC=C)NC(=O)[C@H](CCCCN)NC(=O)[C@H](Cc1cnc[nH]1)NC(=O)[C@H](CO)NC(=O)[C@H](CC(C)C)NC(=O)[C@H](CCCNC(=N)N)NC(=O)[C@@H]1CCCN1C(=O)[C@H](CCCNC(=N)N)NC(=O)[C@@H]1CCC(=O)N1)C(=O)O ([pGlu]RPRLSHK[AllylGly]P[Nle]P[AllylGly]-OH) | 8.68 | 8.70 | 6.84 | 2.4 |  | 
5 | CCCC[C@H](NC(=O)[C@@H]1CCCN1C(=O)CNC(=O)[C@H](CCCCN)NC(=O)[C@@H]1C/C=C\C[C@H](NC(=O)[C@H](CCCNC(=N)N)NC(=O)[C@@H]2CCC(=O)N2)C(=O)N[C@@H](CCCNC(=N)N)C(=O)N[C@@H](CC(C)C)C(=O)N[C@@H](CO)C(=O)N1)C(=O)N1CCC[C@H]1C(=O)N[C@@H](Cc1ccccc1)C(=O)O |  |  |  | 3.9 | Active | Activity (Rattus norvegicus [5]): <=40 mmHg
6 | CCCC[C@H](NC(=O)[C@@H]1CCCN1C(=O)CNC(=O)[C@H](CCCCN)NC(=O)[C@H](Cc1cnc[nH]1)NC(=O)[C@@H]1C/C=C\C[C@H](NC(=O)[C@@H]2CCC(=O)N2)C(=O)N2CCC[C@H]2C(=O)N[C@@H](CCCNC(=N)N)C(=O)N[C@@H](CC(C)C)C(=O)N1)C(=O)N1CCC[C@H]1C(=O)N[C@@H](Cc1ccccc1)C(=O)O | 6.29 |  |  | 0.7 |  | 
7 | CCCC[C@H](NC(=O)[C@@H]1C/C=C\C[C@H](NC(=O)[C@H](CC(C)C)NC(=O)[C@H](CCCNC(=N)N)NC(=O)[C@@H]2CCCN2C(=O)[C@H](CCCNC(=N)N)NC(=O)[C@@H]2CCC(=O)N2)C(=O)N[C@@H](Cc2cnc[nH]2)C(=O)N[C@@H](CCCCN)C(=O)NCC(=O)N1)C(=O)N1CCC[C@H]1C(=O)N[C@@H](Cc1ccccc1)C(=O)O ([pGlu]RPRL[AllylGly]HKG[AllylGly][Nle]PF-OH; staple (Z) 6-10) | 6.57 |  |  | 4.1 |  | 
8 | CCCC[C@@H]1NC(=O)[C@@H]2CCCN2C(=O)[C@@H](NC(=O)[C@H](CCCCN)NC(=O)[C@H](Cc2cnc[nH]2)NC(=O)[C@H](CO)NC(=O)[C@H](CC(C)C)NC(=O)[C@H](CCCNC(=N)N)NC(=O)[C@@H]2CCCN2C(=O)[C@H](CCCNC(=N)N)NC(=O)[C@@H]2CCC(=O)N2)C/C=C\C[C@@H](C(=O)O)NC(=O)[C@@H]2CCCN2C1=O [listing 1 of 2 here] |  |  |  |  | 3 pM | Efficacy (Heart [11]): 217%
9 | CCCC[C@H](NC(=O)[C@@H]1CCCN1C(=O)CNC(=O)[C@H](CCCCN)NC(=O)[C@H](Cc1cnc[nH]1)NC(=O)[C@H](CO)NC(=O)[C@@H]1C/C=C\C[C@H](N)C(=O)N[C@@H](CCCNC(=N)N)C(=O)N2CCC[C@H]2C(=O)N[C@@H](CCCNC(=N)N)C(=O)N1)C(=O)N1CCC[C@H]1C(=O)N[C@@H](Cc1ccccc1)C(=O)O | 8.24 | 7.64 | 6.08 | 0.8 |  | 
10 | CSCC[C@H](NC(=O)[C@@H]1CCCN1C(=O)CNC(=O)[C@H](CCCCN)NC(=O)[C@H](Cc1cnc[nH]1)NC(=O)[C@H](CO)NC(=O)[C@H](CC(C)C)NC(=O)[C@H](CCCNC(=N)N)NC(=O)[C@@H]1CCCN1C(=O)[C@H](CCCNC(=N)N)NC(=O)[C@@H]1CCC(=O)N1)C(=O)N1CCC[C@H]1C(=O)N[C@@H](Cc1ccccc1)C(=O)O |  |  |  |  | 30 pM | AUC at 2 h [7]: 3.33 ng·h/mL; Efficacy (Heart [12]): 81%
11 | CC(C)C[C@H](NC(=O)[C@H](CCCNC(=N)N)NC(=O)[C@@H]1CCCN1C(=O)[C@H](CCCNC(=N)N)NC(=O)[C@@H]1CCC(=O)N1)C(=O)N[C@@H](CO)C(=O)N[C@H]1C/C=C\C[C@@H](C(=O)N2CCC[C@H]2C(=O)N[C@@H](Cc2ccccc2)C(=O)O)NC(=O)[C@@H]2CCCN2C(=O)CNC(=O)[C@H](CCCCN)NC1=O ([pGlu]RPRLS[AllylGly]KGP[AllylGly]PF-OH; staple (Z) 7-11) | 8.85 | 7.70 | 6.40 | 6.6 |  | 
12 | CCCC[C@@H]1NC(=O)[C@@H]2CCCN2C(=O)[C@@H](NC(=O)[C@H](CCCCN)NC(=O)[C@H](Cc2cnc[nH]2)NC(=O)[C@H](CO)NC(=O)[C@H](CC(C)C)NC(=O)[C@H](CCCNC(=N)N)NC(=O)[C@@H]2CCCN2C(=O)[C@H](CCCNC(=N)N)NC(=O)[C@@H]2CCC(=O)N2)C/C=C\C[C@@H](C(=O)O)NC(=O)[C@@H]2CCCN2C1=O [listing 2 of 2 here] |  |  |  | 8.6 |  | pKi (Apelin receptor [1]; hek293): 8.96; pEC50 (Apelin receptor [2]; hek293): 7.72; pEC50 (Apelin receptor [3]; hek293): 6.57; pEC50 (Apelin receptor [6]; hek293): 6.33; AUC at 2 h [7]: 4100 ng·h/mL; concentration at 5 min [8]: 5.6 µM
13 | CCCC[C@@H]1NC(=O)[C@@H]2CCCN2C(=O)CNC(=O)[C@@H](NC(=O)[C@H](Cc2cnc[nH]2)NC(=O)[C@H](CO)NC(=O)[C@H](CC(C)C)NC(=O)[C@H](CCCNC(=N)N)NC(=O)[C@@H]2CCCN2C(=O)[C@H](CCCNC(=N)N)NC(=O)[C@@H]2CCC(=O)N2)C/C=C\C[C@@H](C(=O)N[C@@H](Cc2ccccc2)C(=O)O)NC1=O ([pGlu]RPRLSH[AllylGly]GP[Nle][AllylGly]F-OH; staple (Z) 8-12) | 7.85 | 7.52 | 6.08 | 4.6 |  | 
